From ChEMBL document CHEMBL2417469, “Synthesis of novel analogs of 2-pyrazoline obtained from [(7-chloroquinolin-4-yl)amino]chalcones and hydrazine as potential antitumor and antimalarial agents” (Eur J Med Chem, 2013)

Tests used:
Format in all cases: functional
MDA-MB-468 = assay: Cytotoxicity against human MDA-MB-468 cells after 48 hrs by SRB assay; settings: MDA-MB-468, 48 h
Outline: (§1)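 NCI 60-cell-line screen. Cells preincubated 24 h at 37 °C, 5% CO2; time-zero plates TCA-fixed. Compounds dissolved in DMSO and tested at five concentrations (100, 10, 1.0, 0.1, 0.01 µM) for 48 h continuous exposure. Adherent cells fixed with cold TCA (10% final), then SRB stained; absorbance at 515 nm. GI50, TGI and LC50 calculated from growth relative to time-zero and untreated controls.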

Hs-578T = assay: Cytotoxicity against human Hs578T cells after 48 hrs by SRB assay; outline: as §1
MCF7 = assay: Cytotoxicity against human MCF7 cells after 48 hrs by SRB assay; settings: MCF7, 48 h; outline: as §1
MDA-MB-231 = assay: Cytotoxicity against human MDA-MB-231 cells after 48 hrs by SRB assay; settings: MDA-MB-231, 48 h; outline: as §1
DU-145 = assay: Cytotoxicity against human DU145 cells after 48 hrs by SRB assay; settings: DU-145, 48 h; outline: as §1
UO-31 = assay: Cytotoxicity against human UO31 cells after 48 hrs by SRB assay; settings: UO-31, 48 h
Outline: (§2)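 NCI 60-cell screen. Cells grew 24 h (37 °C, 5% CO2) before compound was added. Compounds were in DMSO and diluted in medium with gentamicin, then tested at five levels (100, 10, 1.0, 0.1, 0.01 µM) with 48 h continuous exposure. Adherent cells were fixed with TCA (10% final) and stained with 0.4% SRB, absorbance read at 515 nm. A time-zero plate was included. LC50 is the concentration giving 50% loss of protein relative to time zero.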

PC-3 = assay: Cytotoxicity against human PC3 cells after 48 hrs by SRB assay; settings: PC-3, 48 h; outline: as §1
TK-10 = assay: Cytotoxicity against human TK10 cells after 48 hrs by SRB assay; settings: TK-10, 48 h; outline: as §2
CAKI-1 = assay: Cytotoxicity against human Caki1 cells after 48 hrs by SRB assay; settings: CAKI-1, 48 h; outline: as §1
RXF 393 = assay: Cytotoxicity against human RXF393 cells after 48 hrs by SRB assay; settings: RXF 393, 48 h; outline: as §1
A498 = assay: Cytotoxicity against human A498 cells after 48 hrs by SRB assay; settings: A498, 48 h; outline: as §1
786-0 = assay: Cytotoxicity against human 786-0 cells after 48 hrs by SRB assay; settings: 786-0, 48 h; outline: as §1
SK-OV-3 = assay: Cytotoxicity against human SKOV3 cells after 48 hrs by SRB assay; settings: SK-OV-3, 48 h; outline: as §1
OVCAR-8 = assay: Cytotoxicity against human OVCAR8 cells after 48 hrs by SRB assay; settings: OVCAR-8, 48 h; outline: as §1
OVCAR-4 = assay: Cytotoxicity against human OVCAR4 cells after 48 hrs by SRB assay; settings: OVCAR-4, 48 h; outline: as §1
IGROV-1 = assay: Cytotoxicity against human IGROV1 cells after 48 hrs by SRB assay; settings: IGROV-1, 48 h; outline: as §1
UACC-62 = assay: Cytotoxicity against human UACC62 cells after 48 hrs by SRB assay; settings: UACC-62, 48 h; outline: as §2
SK-MEL-28 = assay: Cytotoxicity against human SK-MEL-28 cells after 48 hrs by SRB assay; settings: SK-MEL-28, 48 h; outline: as §1
SK-MEL-2 = assay: Cytotoxicity against human SK-MEL-2 cells after 48 hrs by SRB assay; settings: SK-MEL-2, 48 h; outline: as §1
MDA-MB-435 = assay: Cytotoxicity against human MDA-MB-435 cells after 48 hrs by SRB assay; settings: MDA-MB-435, 48 h; outline: as §1
M14 = assay: Cytotoxicity against human M14 cells after 48 hrs by SRB assay; settings: M14, 48 h; outline: as §1
Malme-3M = assay: Cytotoxicity against human MALME-3M cells after 48 hrs by SRB assay; outline: as §1
U-251 = assay: Cytotoxicity against human U251 cells after 48 hrs by SRB assay; settings: U-251, 48 h; outline: as §2
LOX IMVI = assay: Cytotoxicity against human LOXIMVI cells after 48 hrs by SRB assay; outline: as §1
SF-539 = assay: Cytotoxicity against human SF539 cells after 48 hrs by SRB assay; settings: SF-539, 48 h; outline: as §1
SNB-19 = assay: Cytotoxicity against human SNB19 cells after 48 hrs by SRB assay; settings: SNB-19, 48 h; outline: as §2
SF-268 = assay: Cytotoxicity against human SF268 cells after 48 hrs by SRB assay; settings: SF-268, 48 h; outline: as §1
KM12 = assay: Cytotoxicity against human KM12 cells after 48 hrs by SRB assay; settings: KM12, 48 h; outline: as §1
HCT-15 = assay: Cytotoxicity against human HCT15 cells after 48 hrs by SRB assay; settings: HCT-15, 48 h; outline: as §1
HT-29 = assay: Cytotoxicity against human HT-29 cells after 48 hrs by SRB assay; settings: HT-29, 48 h; outline: as §1
HCT-116 = assay: Cytotoxicity against human HCT116 cells after 48 hrs by SRB assay; settings: HCT-116, 48 h; outline: as §1
HCC 2998 = assay: Cytotoxicity against human HCC2998 cells after 48 hrs by SRB assay; settings: HCC 2998, 48 h; outline: as §1
NCI-H226 = assay: Cytotoxicity against human NCI-H226 cells after 48 hrs by SRB assay; settings: NCI-H226, 48 h; outline: as §1
HOP-92 = assay: Cytotoxicity against human HOP92 cells after 48 hrs by SRB assay; settings: HOP-92, 48 h; outline: as §1
SR = assay: Cytotoxicity against human SR cells after 48 hrs by SRB assay; outline: as §2
A549 = assay: Cytotoxicity against human A549/ATCC cells after 48 hrs by SRB assay; settings: A549, 48 h; outline: as §1
[1] = read-out: LC50 (the source's name)

Question: `O=CN1N=C(c2ccc(Nc3ccnc4cc(Cl)ccc34)cc2)CC1c1ccc(Cl)cc1` (stereo unspecified) was tested. Which GI50 (MDA-MB-468) did it give?
Answer: 320 nM

Question: And the LC50 (MDA-MB-468)?
Answer: > 100000 nM

Question: What about the GI50 (Hs-578T) of the same compound?
Answer: 3930 nM

Question: And the LC50 (50% net cell kill) (Hs-578T)?
Answer: > 100000 nM

Question: And the GI50 (MCF7)?
Answer: 480 nM

Question: And the CC50 (MCF7; [1])?
Answer: > 100000 nM

Question: What about the GI50 (MDA-MB-231) of the same compound?
Answer: 1430 nM

Question: And the LC50 (concentration killing 50% of cells present at time zero) (MDA-MB-231)?
Answer: > 100000 nM

Question: What about the GI50 (DU-145) of the same compound?
Answer: 1940 nM

Question: And the LC50 (concentration killing 50% of cells) (DU-145)?
Answer: > 100000 nM

Question: And the GI50 (UO-31)?
Answer: 1300 nM

Question: What about the LC50 (UO-31) of the same compound?
Answer: > 100000 nM

Question: What about the GI50 (PC-3) of the same compound?
Answer: 480 nM

Question: And the LC50 (PC-3)?
Answer: > 100000 nM

Question: What about the GI50 (TK-10) of the same compound?
Answer: 9570 nM

Question: And the LC50 (concentration giving 50% cell loss vs time zero) (TK-10)?
Answer: > 100000 nM

Question: And the GI50 (CAKI-1)?
Answer: 410 nM

Question: What about the LC50 (CAKI-1) of the same compound?
Answer: > 100000 nM

Question: And the GI50 (RXF 393)?
Answer: 1880 nM

Question: And the LC50 (concentration killing 50% of cells) (RXF 393)?
Answer: > 100000 nM

Question: And the GI50 (A498)?
Answer: > 100000 nM

Question: What about the CC50 (A498; [1]) of the same compound?
Answer: > 100000 nM

Question: And the GI50 (786-0)?
Answer: 910 nM

Question: And the LC50 (786-0)?
Answer: > 100000 nM

Question: And the GI50 (SK-OV-3)?
Answer: 570 nM

Question: What about the LC50 (concentration killing 50% of cells) (SK-OV-3) of the same compound?
Answer: > 100000 nM

Question: And the GI50 (OVCAR-8)?
Answer: 3220 nM

Question: What about the LC50 (50% net cell kill) (OVCAR-8) of the same compound?
Answer: > 100000 nM

Question: And the GI50 (OVCAR-4)?
Answer: 6480 nM

Question: What about the LC50 (OVCAR-4) of the same compound?
Answer: > 100000 nM

Question: What about the GI50 (IGROV-1) of the same compound?
Answer: 5010 nM

Question: And the LC50 (concentration killing 50% of cells relative to time zero) (IGROV-1)?
Answer: > 100000 nM

Question: What about the GI50 (UACC-62) of the same compound?
Answer: 570 nM

Question: What about the CC50 (UACC-62; [1]) of the same compound?
Answer: > 100000 nM

Question: What about the GI50 (SK-MEL-28) of the same compound?
Answer: 760 nM

Question: What about the CC50 (SK-MEL-28; [1]) of the same compound?
Answer: > 100000 nM

Question: And the GI50 (SK-MEL-2)?
Answer: 7860 nM

Question: What about the LC50 (SK-MEL-2) of the same compound?
Answer: > 100000 nM

Question: And the GI50 (MDA-MB-435)?
Answer: 200 nM

Question: What about the LC50 (MDA-MB-435) of the same compound?
Answer: > 100000 nM

Question: And the GI50 (M14)?
Answer: 620 nM

Question: And the CC50 (M14; [1])?
Answer: > 100000 nM

Question: What about the LC50 (Malme-3M) of the same compound?
Answer: > 100000 nM

Question: And the GI50 (U-251)?
Answer: 510 nM

Question: And the CC50 (U-251; [1])?
Answer: > 100000 nM

Question: And the GI50 (LOX IMVI)?
Answer: 600 nM

Question: What about the LC50 (LOX IMVI) of the same compound?
Answer: > 100000 nM

Question: And the GI50 (SF-539)?
Answer: 580 nM

Question: What about the CC50 (SF-539; [1]) of the same compound?
Answer: > 100000 nM

Question: What about the GI50 (SNB-19) of the same compound?
Answer: 1920 nM

Question: What about the LC50 (SNB-19) of the same compound?
Answer: > 100000 nM

Question: What about the GI50 (SF-268) of the same compound?
Answer: 850 nM

Question: And the LC50 (SF-268)?
Answer: > 100000 nM

Question: And the GI50 (KM12)?
Answer: 540 nM

Question: What about the LC50 (concentration killing 50% of cells) (KM12) of the same compound?
Answer: > 100000 nM

Question: What about the GI50 (HCT-15) of the same compound?
Answer: 580 nM

Question: And the LC50 (concentration killing 50% of cells relative to time zero) (HCT-15)?
Answer: > 100000 nM

Question: What about the GI50 (HT-29) of the same compound?
Answer: 410 nM

Question: And the LC50 (HT-29)?
Answer: > 100000 nM

Question: What about the GI50 (HCT-116) of the same compound?
Answer: 500 nM

Question: What about the LC50 (HCT-116) of the same compound?
Answer: > 100000 nM

Question: What about the GI50 (HCC 2998) of the same compound?
Answer: 1610 nM

Question: And the LC50 (HCC 2998)?
Answer: > 100000 nM

Question: And the GI50 (NCI-H226)?
Answer: 4660 nM

Question: What about the LC50 (50% lethal concentration) (NCI-H226) of the same compound?
Answer: > 100000 nM

Question: And the GI50 (HOP-92)?
Answer: > 100000 nM

Question: And the LC50 (concentration killing 50% of cells) (HOP-92)?
Answer: > 100000 nM

Question: And the GI50 (SR)?
Answer: 320 nM

Question: And the LC50 (SR)?
Answer: > 100000 nM

Question: What about the GI50 (A549) of the same compound?
Answer: 990 nM

Question: What about the CC50 (A549; [1]) of the same compound?
Answer: > 100000 nM
